ChEMBL document CHEMBL3112447, “Discovery of 1-methyl-1H-imidazole derivatives as potent Jak2 inhibitors” (J Med Chem, 2014)

Legend:
Mus musculus [1] = assay: Toxicity in SCID mouse xenografted with human UKE1 cells assessed as body weight loss at 10 mg/kg, po bid administered for 14 days measured on day 31 (reference value: 7.1%); format: organism-based; set-up: dose 10 mg/kg, route oral; conditions: in vivo, 336 h
Procedure, shortened: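 UKE-1 cells mixed with matrigel implanted subcutaneously in female SCID mice. On day 15, mice randomized at a mean tumor volume of about 150 mm³. Oral gavage twice daily at 3 or 10 mg/kg, or vehicle, for 14 days. Tumor volume and body weight tracked through the dosing phase.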

Mus musculus [2] = assay: In vivo inhibition of Jak2 in po dose3d mouse transfected with mouse BA/F3 cells expressing TEL-Jak2 assessed as inhibition of STAT5 phosphorylation after 6 to 12 hrs by Western blotting analysis; format: functional, organism-based; conditions: BaF3
Procedure, shortened: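 Mice bearing BaF3 TEL-JAK2 cells given a single oral dose of 3, 5 or 10 mg/kg and sacrificed at various times after dosing. Spleen lysates probed for phospho-STAT5 and total STAT5 by Western blot, and pSTAT5 inhibition assessed.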

[3] = Cytotoxicity against mouse BA/F3 cells expressing TEL-Tyk2 after 72 hrs by MTS assay; format: functional; conditions: BaF3, 72 h
Procedure, shortened: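 BaF3 cells transfected with the kinase domain of Jak1, Jak3 or Tyk2 (TEL fusions). Growth inhibition measured as the counter-screen for cellular selectivity.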

[4] = target: Proto-oncogene tyrosine-protein kinase receptor Ret (Homo sapiens, UniProt P07949); assay: Inhibition of human Ret
Procedure, shortened: (§1)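 Panel of 82 kinases. Radiometric filter-binding assay with ATP at or near Km. Compound tested at 0.01, 0.10 and 1.0 μM. Values expressed as minimum possible fold selectivity against Jak2.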

[5] = target: Vascular endothelial growth factor receptor 3 (Homo sapiens, UniProt P35916); assay: Inhibition of human Flt4; procedure, shortened: as §1
Sequence of Vascular endothelial growth factor receptor 3 (P35916 whole entry): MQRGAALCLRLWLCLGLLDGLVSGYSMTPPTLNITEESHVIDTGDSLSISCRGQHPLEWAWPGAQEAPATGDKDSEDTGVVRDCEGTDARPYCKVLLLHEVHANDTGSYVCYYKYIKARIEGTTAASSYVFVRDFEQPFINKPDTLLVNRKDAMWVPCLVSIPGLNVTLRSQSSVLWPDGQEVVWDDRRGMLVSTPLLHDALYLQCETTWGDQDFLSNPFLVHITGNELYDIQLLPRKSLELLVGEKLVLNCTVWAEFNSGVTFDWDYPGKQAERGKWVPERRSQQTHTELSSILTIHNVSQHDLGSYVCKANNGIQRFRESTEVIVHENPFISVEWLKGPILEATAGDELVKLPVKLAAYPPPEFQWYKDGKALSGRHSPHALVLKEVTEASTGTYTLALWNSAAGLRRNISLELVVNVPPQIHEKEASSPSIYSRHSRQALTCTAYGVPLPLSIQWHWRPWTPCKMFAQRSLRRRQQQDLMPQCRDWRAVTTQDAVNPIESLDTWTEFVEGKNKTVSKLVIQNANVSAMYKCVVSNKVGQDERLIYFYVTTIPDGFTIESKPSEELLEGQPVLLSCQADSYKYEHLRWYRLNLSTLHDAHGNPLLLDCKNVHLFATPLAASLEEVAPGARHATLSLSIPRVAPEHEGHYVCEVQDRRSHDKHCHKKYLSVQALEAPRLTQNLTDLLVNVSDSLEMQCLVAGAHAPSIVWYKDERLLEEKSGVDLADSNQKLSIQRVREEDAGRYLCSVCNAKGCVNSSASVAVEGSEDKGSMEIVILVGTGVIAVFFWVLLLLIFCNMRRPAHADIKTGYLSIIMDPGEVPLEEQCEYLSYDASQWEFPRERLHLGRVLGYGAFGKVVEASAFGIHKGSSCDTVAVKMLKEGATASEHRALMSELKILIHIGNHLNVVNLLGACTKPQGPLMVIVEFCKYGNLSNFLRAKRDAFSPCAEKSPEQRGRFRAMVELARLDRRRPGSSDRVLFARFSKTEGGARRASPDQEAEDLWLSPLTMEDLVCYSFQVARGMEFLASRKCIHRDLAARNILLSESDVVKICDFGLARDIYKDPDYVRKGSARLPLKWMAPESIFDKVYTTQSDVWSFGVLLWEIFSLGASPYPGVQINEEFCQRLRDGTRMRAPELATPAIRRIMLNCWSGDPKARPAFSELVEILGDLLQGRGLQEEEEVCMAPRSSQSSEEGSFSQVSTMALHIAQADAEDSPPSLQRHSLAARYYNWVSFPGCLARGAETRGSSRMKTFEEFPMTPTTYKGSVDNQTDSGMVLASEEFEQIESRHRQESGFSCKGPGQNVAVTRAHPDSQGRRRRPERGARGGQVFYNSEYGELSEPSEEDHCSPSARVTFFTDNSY

Sequence of Proto-oncogene tyrosine-protein kinase receptor Ret (P07949 whole entry): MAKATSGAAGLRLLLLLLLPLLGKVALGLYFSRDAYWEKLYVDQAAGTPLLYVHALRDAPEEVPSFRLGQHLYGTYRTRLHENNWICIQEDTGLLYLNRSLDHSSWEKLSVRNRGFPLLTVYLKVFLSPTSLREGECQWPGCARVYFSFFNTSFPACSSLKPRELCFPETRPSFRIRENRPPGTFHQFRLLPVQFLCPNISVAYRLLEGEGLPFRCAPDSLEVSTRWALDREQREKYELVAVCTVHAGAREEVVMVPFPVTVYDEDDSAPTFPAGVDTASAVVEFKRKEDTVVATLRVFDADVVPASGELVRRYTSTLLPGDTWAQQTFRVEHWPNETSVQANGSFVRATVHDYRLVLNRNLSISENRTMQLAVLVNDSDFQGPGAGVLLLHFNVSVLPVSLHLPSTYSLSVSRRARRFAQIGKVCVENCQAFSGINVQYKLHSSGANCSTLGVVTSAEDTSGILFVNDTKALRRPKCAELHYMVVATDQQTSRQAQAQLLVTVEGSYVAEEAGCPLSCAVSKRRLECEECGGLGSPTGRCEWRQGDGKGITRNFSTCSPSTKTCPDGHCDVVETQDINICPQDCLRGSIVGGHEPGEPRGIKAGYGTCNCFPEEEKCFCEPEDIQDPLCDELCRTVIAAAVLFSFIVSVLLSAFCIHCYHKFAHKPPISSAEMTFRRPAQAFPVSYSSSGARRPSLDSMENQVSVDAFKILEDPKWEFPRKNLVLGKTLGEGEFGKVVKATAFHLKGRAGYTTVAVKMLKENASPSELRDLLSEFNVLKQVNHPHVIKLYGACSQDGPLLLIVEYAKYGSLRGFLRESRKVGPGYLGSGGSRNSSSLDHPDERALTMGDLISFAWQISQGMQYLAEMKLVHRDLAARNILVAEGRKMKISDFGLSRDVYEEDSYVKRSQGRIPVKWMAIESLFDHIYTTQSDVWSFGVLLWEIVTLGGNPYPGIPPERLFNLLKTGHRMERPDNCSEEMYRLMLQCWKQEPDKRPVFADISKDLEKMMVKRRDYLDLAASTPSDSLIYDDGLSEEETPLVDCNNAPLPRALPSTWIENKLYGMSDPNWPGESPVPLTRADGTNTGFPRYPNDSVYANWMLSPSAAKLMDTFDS

Structure (SMILES): C[C@H](Nc1nc(Nc2cn(C)cn2)c2cc[nH]c2n1)c1ncc(F)cn1
- Activity (Mus musculus [1]): 3.1%
- inhibition (Mus musculus [2]): Dose-dependent effect
- GI50 [3]: 760 nM
- IC50 [4]: 46 nM
- IC50 [5]: 40 nM
